B1: tRNA (parent)
chain: GUUCCGUUGGCGUAAUGGUAACGCGUCUCCCUCCUAAGGAGAAGACUGCGGGUUCGAGUCCCGUACGGAACG

Here are results for 167 variants from the RNAGym collection of RNA variant scans (doi:10.1126/science.aae0568).

Variants at the floor of the assay were thinned out.

This data set covers variants of B1. In words: yeast fitness relative to wild type (ratio to wild type); higher = fitter; tRNA-Arg(CCU), competitive growth, 37 C, YPD. An outline of the steps: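 The tRNA-Arg(CCU) gene variants were made by chemical synthesis with a 3% per-site mutation rate at 69 sites and inserted at the native genomic locus of Saccharomyces cerevisiae. After pooling, the strains were competed in YPD at 37°C for 24 hours in six parallel replicates. Gene amplicons from the start population and each end population were read by 100-nucleotide paired-end sequencing, and Darwinian fitness relative to wild type was taken from genotype frequency changes. Genotypes needed ≥ 100 starting reads, and estimates < 0.5 were set to 0.5.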
Consider G6A A14G C22G, for which the yeast fitness was at most 0.5. The same measure for G6A A15C A20U C29U: at most 0.5. To G6A A20C C61U belongs 0.663; to G6A A20C C61A, at most 0.5; to C5U U28G A42C, at most 0.5. In the case of C5U U32C C49U A57C, the yeast fitness is at most 0.5. The same measure for G6A A15C C22G C33U U59G C62G: 0.634; for C5U U35C A36U G38A C46A U54C G68C: at most 0.5.

In the case of G6A A36U C66U G67A, the yeast fitness is at most 0.5. Consider G6A A14G C46G C62G, for which the yeast fitness was at most 0.5. To G6A A36U G56A C66U belongs at most 0.5; to G6A A20U U26G C62U, at most 0.5. The same measure for G6A A14C A42U C62A C66U: at most 0.5; for G6A A21C U28A: at most 0.5; for G6A A21G C55U G56A: at most 0.5.

As to C5U U47C A57U G67C, the yeast fitness is at most 0.5. To G6A A15C A20U C61G belongs 0.565; to G6A A14G A36G A45U, 0.574.

With G6A A14U C29A C49A, the yeast fitness was at most 0.5. To G6A A21C C62U belongs at most 0.5; to C5U U32G, 0.669.

With C5U U32A, the yeast fitness turned out to be 0.789.

Turning to G6A A20C A70G, the yeast fitness came to 0.718. For G6A A20U A42G, the yeast fitness is at most 0.5. With G6A A15U C27A A65C A69C, the yeast fitness is at most 0.5. Consider G6A A21C U47A A70G, for which the yeast fitness is at most 0.5. On to G6A A21G C46A U54C, for which the yeast fitness is at most 0.5. As to G6A A15G C46A, the yeast fitness worked out at 0.557.

Take G6A A20U C62G C66G: the yeast fitness is at most 0.5.

Turning to G6A A14U G48A, the yeast fitness was determined as 0.547. To G6A A15G U26A C30G C46U belongs 0.661. To G6A A15G U19C C22A belongs at most 0.5; to G6A A20U C61U G67A G68U, at most 0.5; to G6A A14G G18A A42C, 0.618. The same measure for C5U U54A: 0.699.

With C5U U54C, the yeast fitness amounted to 0.805. To C5U U54G belongs 0.647; to C5U U32C A45C, 0.733. The same measure for G6A A14U C61A: at most 0.5; for G6A A15C G51A A57U G68A: at most 0.5; for C5U U54A A69U: at most 0.5. To G6A A21U C33U belongs 0.525. In the case of C5U U59C, the yeast fitness turned out to be 0.946. The same measure for C5U U59A: 0.886; for G6A A14C A40U A43G G48A: 0.607; for C5U U35C A36U G38A C46A U54C: 0.556.

With G6A A37G G68A A69G, the yeast fitness worked out at 0.545. To G6A A37U belongs 0.64; to G6A A14G A15G A20C U64A G67A, at most 0.5. As to C5U U28G A45C C66U, the yeast fitness was found to be 0.599. The same measure for C5U U35C U54C C55A: at most 0.5. The same measure for C5U U32C A45G C46A: 0.602; for G6A A37G U53G: at most 0.5. With G6A A20C C27U, the yeast fitness amounted to 0.663. The same measure for C5U U32C A37C C60U G67A: 0.572; for G6A A20U U53A G58A: 0.538; for G6A A15U G23A C33A U54A: at most 0.5. To G6A A37G G51C C61U belongs 0.528; to G6A A21G U32C U59G C66U A70C, at most 0.5; to G6A A20C A65U, 0.699. To G6A A20C A65G belongs 0.672; to G6A A20G C31G C46U, 0.58; to G6A A20U A21G C61U, at most 0.5. For G6A A21G G58C U59C, the yeast fitness was determined as 0.661. To G6A A15G belongs 0.712. Consider G6A A15U, for which the yeast fitness was determined as 0.628. The same measure for G6A A15C: 0.601.

As for C5U U47A C49U A69U, the yeast fitness is at most 0.5. For G6A A14U G23U, the yeast fitness was at most 0.5. Consider G6A A20G A36G C49G C61A, for which the yeast fitness was at most 0.5. To G6A A21G A43U A70G belongs at most 0.5; to G6A A20U C27A, at most 0.5. To G6A A36G A45C belongs 0.751; to G6A A15G C22A G25A C33U G52C G56C, at most 0.5; to G6A A21C A43U, 0.528. On to G6A A14U C55U C61A, for which the yeast fitness was at most 0.5.

For G6A A37C A65C A70C, the yeast fitness is at most 0.5. To G6A A14U C66U belongs at most 0.5; to G6A A20G C24U A40G A43G, at most 0.5. G6A A15G C30A G67A: the yeast fitness is at most 0.5.

For G6A A14G C33A, the yeast fitness is at most 0.5. To G6A A21U A45U G48C A57C G67U belongs at most 0.5; to G6A A21C C34U C49U C55G C62U, at most 0.5; to G6A A36U C61G, 0.646. To G6A A36G G48A belongs 0.59. With G6A A36G C60G C66U, the yeast fitness was at most 0.5.

On to G6A A21U, for which the yeast fitness is 0.659. Consider G6A A21C, for which the yeast fitness was 0.84. Turning to G6A A21G U35C A70C, the yeast fitness is at most 0.5. The same measure for G6A A14U C30U A69U: at most 0.5; for G6A A15G C30U A69U: at most 0.5.

On to G6A A20G A37G G50A, for which the yeast fitness was at most 0.5.

In the case of C5U U28G C49A, the yeast fitness is at most 0.5. With G6A A15G C46A A69U, the yeast fitness is at most 0.5. Consider G6A A15C C27A A37G A43G, for which the yeast fitness is at most 0.5. In the case of G6A A15C G23U, the yeast fitness is at most 0.5. To G6A A20C C49G G50C belongs at most 0.5; to G6A A14C C24U, 0.597; to G6A A20G C30U C55U, at most 0.5. Turning to C5U U35A, the yeast fitness came to 0.615.

As for C5U U35G, the yeast fitness is 0.592. The same measure for G6A A37C A42C A69C: at most 0.5; for G6A A14C C24U G50A A57U A70U: 0.745; for G6A A21C C33G A45C G50C: 0.515. Consider C5U U53C, for which the yeast fitness was 0.747.

For C5U U53A, the yeast fitness turned out to be 0.604. To G6A A14C A37U A57C G67U belongs at most 0.5; to G6A A15U A20U G38C, at most 0.5; to G6A A15C C29A C66U, at most 0.5. To C5U U32G C33G C55U belongs 0.621. In the case of G6A A20C A45U C46U A57C, the yeast fitness is 0.501.

Regarding G6A A14U A21U G25C C60U C61A C62G, the yeast fitness was at most 0.5. The same measure for G6A A14C A20G A42U G56A G63C: at most 0.5; for C5U U47G: 0.615. Regarding G6A A14C A37U U54A, the yeast fitness was at most 0.5.

Regarding G6A A15C C33U G39C C62G G68C, the yeast fitness was at most 0.5. To G6A A15U A20G belongs at most 0.5; to G6A A15G C29U, 0.607. For G6A A15G C29A, the yeast fitness is at most 0.5. To G6A A15G U54C belongs at most 0.5. To G6A A20U C29G C49G G63C belongs at most 0.5; to G6A A20C, 0.714. To G6A A20U belongs 0.851; to C5U U35C A45U C61G, at most 0.5; to G6A A20C C55A G68A, at most 0.5. In the case of G6A A14U C33G, the yeast fitness is at most 0.5. To C5U U32C C55U belongs 0.564; to G6A A20C C55A, 0.583; to G6A A20C C55U, 0.568. Consider C5U U28C C29G C49U, for which the yeast fitness is at most 0.5. The same measure for C5U U35C A43U A70G: at most 0.5; for C5U U32C G39A: 0.584.

With G6A A20U C27U A57U, the yeast fitness is at most 0.5. The same measure for C5U U32A G50A: 0.581. To G6A A15C C27G G44C C49A U64A belongs 0.538; to G6A A20C C66U, 0.889.

With G6A A14G G17C, the yeast fitness was at most 0.5. The same measure for G6A A21U C33U A57U U59C: at most 0.5. Regarding G6A A15C A36C A42U C55G C61U, the yeast fitness was at most 0.5. With G6A A36U, the yeast fitness was 0.604.

Take G6A A36G: the yeast fitness amounted to 0.89. For the variant G6A A20G C46U, the yeast fitness was determined as 0.723.

For G6A A14G G48C, the yeast fitness was at most 0.5. For the variant C5U U35C A45C, the yeast fitness was 0.743. For C5U U59G C61G, the yeast fitness is 0.606. The same measure for G6A A15C C29U: at most 0.5; for G6A A21C U47A G58A A65C: at most 0.5.

C5U U47C A57C: the yeast fitness is at most 0.5.

In the case of G6A A36U A40G G44U U54C, the yeast fitness is at most 0.5. The same measure for G6A A21G A37C A57C: at most 0.5. The same measure for G6A A14G: 0.844; for G6A A15C C60A C62U: at most 0.5.

With C5U U28G A45C, the yeast fitness was found to be 0.592. To G6A A20G A36G C49G C62A C66U belongs at most 0.5; to G6A A20G C29A A70U, at most 0.5. The same measure for G6A A15C A20U G68A: at most 0.5; for G6A A20U C49U: 0.542; for C5U U47C U54C C55G: at most 0.5. Take G6A A14U G23A C29G C46A C55G G68A A70C: the yeast fitness was at most 0.5.

As for G6A A15G C30A A57G, the yeast fitness was at most 0.5. To C5U U28C belongs 0.976. The same measure for C5U U28G: 0.71; for C5U U64A: 0.933; for C5U U64G: 0.853. In the case of C5U U64C, the yeast fitness came to 0.932.

As to C5U U28C C33G G38A U64G, the yeast fitness was at most 0.5. To G6A A15C C33G A36C belongs at most 0.5.
